Measured values from ChEMBL document CHEMBL5506001 (J Med Chem, 2024).
Values after ≈ are worked out from the molar mass of the structure shown. One block for each compound: values may come before it. Active and inactive are the calls of the source. No cut-off for these calls is given here.

Legend:
[1] = species: Bos taurus; experiment: Activation of full-length myosin ATPase activity in bovine Cardiomyofibril in presence of CaCl2 and ATP by HTS assay; assay type: tissue-based
How it was run: (§1)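 Calcium-stimulated ATPase activity of cardiac myofibrils (bovine), slow skeletal myofibrils (bovine masseter), fast skeletal myofibrils (rabbit) or chicken gizzard smooth muscle myosin; 10-point dose response up to 40 μM.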

[2] = target: cGMP-inhibited 3',5'-cyclic phosphodiesterase 3A (Homo sapiens, UniProt Q14432); experiment: Inhibition of PDE3A (unknown origin) using cAMP as substrate preincubated for 20 mins followed by substrate addition measured after 30 mins by HTS assay
Chain of cGMP-inhibited 3',5'-cyclic phosphodiesterase 3A (Q14432 whole entry): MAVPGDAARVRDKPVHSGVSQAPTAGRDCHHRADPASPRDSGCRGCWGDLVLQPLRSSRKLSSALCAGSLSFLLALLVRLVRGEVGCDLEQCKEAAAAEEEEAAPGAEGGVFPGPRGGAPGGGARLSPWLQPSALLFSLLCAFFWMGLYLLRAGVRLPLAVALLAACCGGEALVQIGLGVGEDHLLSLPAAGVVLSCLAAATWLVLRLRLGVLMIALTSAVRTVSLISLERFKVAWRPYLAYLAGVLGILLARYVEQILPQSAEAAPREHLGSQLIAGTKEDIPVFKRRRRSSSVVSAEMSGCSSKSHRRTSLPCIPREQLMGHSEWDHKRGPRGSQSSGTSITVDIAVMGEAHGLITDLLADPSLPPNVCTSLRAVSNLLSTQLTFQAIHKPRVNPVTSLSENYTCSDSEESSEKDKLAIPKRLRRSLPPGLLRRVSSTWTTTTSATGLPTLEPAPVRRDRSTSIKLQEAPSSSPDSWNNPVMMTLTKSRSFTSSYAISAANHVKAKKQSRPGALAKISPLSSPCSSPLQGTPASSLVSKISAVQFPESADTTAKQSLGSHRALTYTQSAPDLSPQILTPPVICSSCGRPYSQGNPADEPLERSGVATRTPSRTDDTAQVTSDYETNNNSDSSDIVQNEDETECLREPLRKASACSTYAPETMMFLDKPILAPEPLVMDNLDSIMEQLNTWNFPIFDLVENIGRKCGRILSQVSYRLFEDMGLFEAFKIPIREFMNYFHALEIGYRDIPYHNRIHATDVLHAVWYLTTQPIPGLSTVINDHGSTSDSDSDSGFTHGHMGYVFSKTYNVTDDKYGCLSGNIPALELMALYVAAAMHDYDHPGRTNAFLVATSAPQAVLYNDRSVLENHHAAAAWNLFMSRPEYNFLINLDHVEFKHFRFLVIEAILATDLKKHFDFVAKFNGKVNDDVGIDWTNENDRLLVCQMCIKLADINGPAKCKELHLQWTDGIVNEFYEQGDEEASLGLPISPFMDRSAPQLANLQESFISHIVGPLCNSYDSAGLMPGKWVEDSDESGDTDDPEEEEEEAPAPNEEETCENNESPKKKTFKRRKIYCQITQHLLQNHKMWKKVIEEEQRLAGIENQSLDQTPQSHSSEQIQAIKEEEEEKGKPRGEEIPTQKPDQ
How it was run: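 PDE3A preincubated with compound in 50 mM Tris, 5 mM MgCl₂, pH 7.5, for 20 min at room temperature. Then 0.2 µM cAMP substrate added for 30 min at room temperature, followed by a PDELight stop/detection mix.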

[3] = species: Bos taurus; experiment: Activation of full-length myosin ATPase activity in bovine slow skeletal myofibrils in presence of CaCl2 and ATP by HTS assay; assay type: tissue-based; settings: filed as activator; how it was run: as §1
[4] = Solubility of compound at pH 6.8 incubated for 12 hrs by HPLC analysis; assay type: physicochemical; settings: buffer, pH 6.8, 12 h
How it was run: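 Agitated 12 h at room temperature in pH 6.8 monopotassium phosphate JP2 buffer, filtered, quantified by HPLC against a standard.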

[5] = species: Oryctolagus cuniculus; settings: Fast skeletal myofibrils
[6] = species: Gallus gallus; settings: Gizzard
[7] = species: Bos taurus; experiment: Activation of Myosin S1 ATPase activity in bovine Cardiomyofibril at 40 uM in presence of bovine cardiac thin filament; assay type: tissue-based; settings: filed as activator
[8] = species: Oryctolagus cuniculus; experiment: Activation of Myosin S1 ATPase activity in rabbit fast skeletal myofibrils at 40 uM in presence of bovine cardiac thin filament; assay type: tissue-based; settings: filed as activator
[9] = Clearance in Sprague-Dawley rat at 0.5 mg/kg,iv administered as bolus injection measured after 24 hrs by HPLC analysis; assay type: ADME, organism-based; settings: in vivo
How it was run: (§2)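 Male Sprague-Dawley rats given a single intravenous bolus; blood sampled from just before dosing to 24 h after; compound in blood or plasma measured by HPLC against a standard.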

[10] = Half life in Sprague-Dawley rat at 0.5 mg/kg,iv administered as bolus injection measured after 24 hrs by HPLC analysis; assay type: ADME, organism-based; settings: in vivo; how it was run: as §2
[11] = Volume of distribution in Sprague-Dawley rat at 0.5 mg/kg,iv administered as bolus injection measured after 24 hrs by HPLC analysis; assay type: ADME, organism-based; settings: in vivo; how it was run: as §2
[12] = Plasma protein binding in rat assessed as unbound fraction at 5 uM incubated for 6 hrs by equilibrium dialysis based HPLC analysis; assay type: ADME, cell-free
How it was run: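 Equilibrium dialysis: compound added at 5 μM to the buffer chamber, shaken against rat plasma for 6 h at 37 °C. Both chambers analysed by HPLC against standards; reported as % unbound.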

[13] = species: Bos taurus; experiment: Activation of full-length myosin ATPase activity in bovine Cardiomyofibril at 0.01 to 100 uM in presence of CaCl2 and ATP by HTS assay; assay type: tissue-based; settings: dose 0.01-100 µM
[14] = species: Bos taurus; experiment: Activation of full-length myosin ATPase activity in bovine slow skeletal myofibrils at 0.01 to 100 uM in presence of CaCl2 and ATP by HTS assay; assay type: tissue-based; settings: dose 0.01-100 µM
[15] = tested on: Cardiac muscle cell; experiment: Induction of Sprague-Dawley rat Cardiomyocyte contractility assessed as increase in myocyte fractional shortening at 10 uM incubated for 5 mins by imaging analysis; assay type: functional, cell-based
[16] = tested on: Cardiac muscle cell; experiment: Induction of Sprague-Dawley rat Cardiomyocyte contractility by measuring myocyte relaxation velocity at 10 uM incubated for 5 mins by imaging analysis; assay type: functional
[17] = tested on: Cardiac muscle cell; experiment: Induction of Sprague-Dawley rat Cardiomyocyte contractility by measuring myocyte relaxation time at 10 uM incubated for 5 mins by imaging analysis; assay type: functional
[18] = tested on: Cardiac muscle cell; experiment: Induction of Sprague-Dawley rat Cardiomyocyte contractility assessed as increase in myocyte relaxation velocity at 10 uM incubated for 5 mins by imaging analysis relative to control; assay type: functional; parameters: scale not given: the % may be the effect or the level left
[19] = tested on: Cardiac muscle cell; experiment: Induction of Sprague-Dawley rat Cardiomyocyte contractility assessed as increase in myocyte relaxation time at 10 uM incubated for 5 mins by imaging analysis relative to control; assay type: functional; parameters: scale not given: the % may be the effect or the level left
[20] = species: Gallus gallus; experiment: Activation of full-length myosin ATPase activity in chicken Gizzard at 0.01 to 40 uM in presence of CaCl2 and ATP by HTS assay; settings: dose 0.01-40 µM
[21] = species: Oryctolagus cuniculus; experiment: Activation of full-length myosin ATPase activity in rabbit fast skeletal myofibrils at 0.01 to 40 uM in presence of CaCl2 and ATP by HTS assay; settings: dose 0.01-40 µM

- EC40 ([1]; filed as activator): 21.9 µM
Structure (SMILES): C[C@H]1C[C@H](C)CN(c2ccc(NS(=O)(=O)c3ccc4c(c3)c(=O)[nH]c(=O)n4C)cn2)C1

- EC40 ([1]; filed as activator): 11.1 µM
Structure (SMILES): C[C@@H]1C[C@H](C)CN(c2ccc(NS(=O)(=O)c3ccc4c(c3)c(=O)[nH]c(=O)n4C)cn2)C1

- EC40 ([1]; filed as activator): < 0.1 µM
- IC50 [2]: 4.6 µM
Structure (SMILES): Cn1c(=O)[nH]c(=O)c2cc(S(=O)(=O)Nc3ccc(-c4ccccc4)cc3)ccc21

- EC40 ([1]; filed as activator): < 0.1 µM
- EC40 [3]: < 0.1 µM
- IC50 [2]: 4.6 µM
- solubility [4]: 2.4 µM (≈ 0.944 µg/mL)
- EC40 [5]: > 39.2 µM
- EC40 [6]: > 39.2 µM
Structure (SMILES): O=c1[nH]c(=O)c2cc(S(=O)(=O)Nc3ccc(-c4ccccc4)cc3)ccc2[nH]1

- EC40 ([1]; filed as activator): 18 µM
Structure (SMILES): O=c1[nH]c(=O)c2cc(S(=O)(=O)Nc3ccc(-c4ccccc4)cn3)ccc2[nH]1

- EC40 [1]: > 33 µM
Structure (SMILES): C[C@H]1CCCN(c2ccc(NS(=O)(=O)c3ccc4c(c3)c(=O)[nH]c(=O)n4C)cn2)C1

- EC40 [1]: > 30 µM
Structure (SMILES): Cn1c(=O)[nH]c(=O)c2cc(S(=O)(=O)Nc3ccc(N4CCCCC4)nc3)ccc21

- EC40 ([1]; filed as activator): 5.5 µM
- Activity [7]: Active
- Activity [8]: Active
Structure (SMILES): O=c1[nH]c2ccc(S(=O)(=O)Nc3ccc(-c4ccccc4)cc3)cc2[nH]1

- EC40 [1]: > 39 µM
Structure (SMILES): O=c1[nH]c(=O)c2cc(S(=O)(=O)Nc3cnc(-c4ccccc4)nc3)ccc2[nH]1

- EC40 ([1]; filed as activator): 1.4 µM
- IC50 [2]: > 40 µM
- clearance [9]: 3.3 mL/min/kg
- t1/2 [10]: 1.1 h
- Vd [11]: 1.8 L/kg
- fraction unbound at 6 h, 5 µM [12]: 0.012
Structure (SMILES): CNc1cc2nc(C)[nH]c(=O)c2cc1S(=O)(=O)Nc1ccc(N2C[C@H](C)C[C@@H](C)C2)nc1

- EC40 [1]: > 39 µM
Structure (SMILES): O=c1[nH]c(=O)c2cc(S(=O)(=O)Nc3ccccc3)ccc2[nH]1

- EC40 ([1]; filed as activator): 0.7 µM
- IC50 [2]: > 40 µM
- clearance [9]: 7.1 mL/min/kg
- t1/2 [10]: 0.6 h
- Vd [11]: 3.8 L/kg
- fraction unbound at 6 h, 5 µM [12]: 0.037
Structure (SMILES): Cc1nc2cc(OCCN3CCOCC3)c(S(=O)(=O)Nc3ccc(N4C[C@H](C)C[C@@H](C)C4)nc3)cc2c(=O)[nH]1

- EC40 ([1]; filed as activator): 0.5 µM
Structure (SMILES): C[C@@H]1C[C@@H](C)CN(c2ccc(NS(=O)(=O)c3ccc4c(c3)c(=O)[nH]c(=O)n4C)cn2)C1

- EC40 ([1]; filed as activator): 4.3 µM
Structure (SMILES): C[C@@H]1CCCN(c2ccc(NS(=O)(=O)c3ccc4c(c3)c(=O)[nH]c(=O)n4C)cn2)C1

- EC40 ([1]; filed as activator): 0.7 µM
- IC50 [2]: > 40 µM
- clearance [9]: 0.1 mL/min/kg
- t1/2 [10]: 2.3 h
- fraction unbound at 6 h, 5 µM [12]: 0.008
Structure (SMILES): COc1cc2nc(C)[nH]c(=O)c2cc1S(=O)(=O)Nc1ccc(N2C[C@H](C)C[C@@H](C)C2)nc1

- EC40 ([1]; filed as activator): 4.5 µM
- IC50 [2]: > 40 µM
Structure (SMILES): Cc1nc2ccc(S(=O)(=O)Nc3ccc(N4C[C@H](C)C[C@@H](C)C4)nc3)cc2c(=O)[nH]1

- EC40 ([1]; filed as activator): 1.1 µM
- EC40 [3]: 1.7 µM
- IC50 [2]: 2.3 µM
- solubility [4]: 2.3 µM (≈ 0.953 µg/mL)
- Activity [13]: inactive
- Activity [14]: inactive
- Activity [7]: Active
- Activity [8]: Active
- EC40 [5]: > 39.2 µM
- EC40 [6]: > 39.2 µM
- Activity [20]: inactive
- Activity [21]: inactive
Structure (SMILES): O=c1[nH]c(=O)c2cc(S(=O)(=O)Nc3ccc(N4CCCCCC4)cc3)ccc2[nH]1
- Activity [15]: Active
- Activity [16]: 55.4 um/s
- Time [17]: 0.308 s
- Activity [18]: 23%
- Activity [19]: 30%

- EC40 [1]: > 39 µM
Structure (SMILES): CN(c1ccc(-c2ccccc2)cc1)S(=O)(=O)c1ccc2[nH]c(=O)[nH]c(=O)c2c1

- EC40 ([1]; filed as activator): 5.3 µM
Structure (SMILES): O=c1[nH]c(=O)c2cc(S(=O)(=O)Nc3ccc(-c4ccccc4)nc3)ccc2[nH]1
